Results reported in ChEMBL document CHEMBL1123901, “Inhibition of delayed hypersensitivity reactions by cinnamyl 1-thioglycosides” (J Med Chem, 1987).

Tests used:
Assay type in all cases: functional
Cavia porcellus [1] = organism: Cavia porcellus; assay: Effect on guinea pig T cell proliferation was tested by measuring the incorporation of [3H]-thymidine uptake at the concentration of 0 uM
Procedure, shortened: (§1)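 Strain 2 female guinea pigs were immunized with 100 μg OVA in CFA split over the footpads. At day 14 they received mineral oil ip, and the exudate was collected 4 days later. T cells were enriched on nylon wool. 2×10^5 cells per well were cultured with 10% irradiated (2100 rads) exudate cells, OVA (10 μg/mL) and compound, for 72 h at 37 °C in 5% CO2. [3H]thymidine (1 μCi) was added 18-24 h before harvest. Triplicate wells; mean Δcpm ± SD.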

Cavia porcellus [2] = organism: Cavia porcellus; assay: Effect on guinea pig T cell proliferation was tested by measuring the incorporation of [3H]thymidine uptake at the concentration of 750 uM; procedure, shortened: as §1
Cavia porcellus [3] = organism: Cavia porcellus; assay: Effect on guinea pig T cell proliferation was tested by measuring the incorporation of [3H]thymidine uptake at the concentration of 1000 uM; procedure, shortened: as §1
Cavia porcellus [4] = organism: Cavia porcellus; assay: Effect on guinea pig T cell proliferation was tested by measuring the incorporation of [3H]thymidine uptake at the concentration of 500 uM; procedure, shortened: as §1
Cavia porcellus [5] = organism: Cavia porcellus; assay: Effect on guinea pig T cell proliferation was tested by measuring the incorporation of [3H]-thymidine uptake at the concentration of 100 uM; procedure, shortened: as §1
Cavia porcellus [6] = organism: Cavia porcellus; assay: Effect on guinea pig T cell proliferation was tested by measuring the incorporation of [3H]thymidine uptake at the concentration of 250 uM; procedure, shortened: as §1
Cavia porcellus [7] = organism: Cavia porcellus; assay: Effect on guinea pig T cell proliferation was tested by measuring the incorporation of [3H]thymidine uptake at the concentration of 10 uM; procedure, shortened: as §1
Cavia porcellus [8] = organism: Cavia porcellus; assay: Inhibitory activity against [3H]thymidine uptake by cinnamyl 1-thioglycosides in guinea pig T cell proliferation; conditions: Cavia porcellus, T-cell; procedure, shortened: as §1

Row | SMILES | Activity (Cavia porcellus [1]) | Activity (Cavia porcellus [2]) | Activity (Cavia porcellus [3]) | Activity (Cavia porcellus [4]) | Activity (Cavia porcellus [5]) | Activity (Cavia porcellus [6]) | Activity (Cavia porcellus [7]) | IC50 (Cavia porcellus [8]; 72 h) [µM] | IC50 (Cavia porcellus [8]) [µM]
1 | COCC1OC(SC/C=C/c2ccccc2)C(O)C(O)C1O (stereo not given) | 88 Δcpm x10e-3 | 0 Δcpm x 10^-3 | 0 Δcpm x10e-3 | 0 Δcpm x10e-3 | 36.2 Δcpm x10e-3 | 1.23 Δcpm x10e-3 | 97 Δcpm x10e-3 | 41 | 
2 | CC(=O)NCC1OC(SC/C=C/c2ccccc2)C(O)C(O)C1O (stereo not given) | 79.8 Δcpm x10e-3 | 38.8 Δcpm x 10^-3 | 36 Δcpm x10e-3 | 39.3 Δcpm x10e-3 | 66.6 Δcpm x10e-3 | 52.9 Δcpm x10e-3 | 70.7 Δcpm x10e-3 |  | 
3 | OCC1OC(SCCCc2ccccc2)C(O)C(O)C1O (stereo not given) | 72.8 Δcpm x10e-3 | 18.5 Δcpm x 10^-3 | 0 Δcpm x10e-3 | 34.2 Δcpm x10e-3 | 59 Δcpm x10e-3 | 39.7 Δcpm x10e-3 | 70.3 Δcpm x10e-3 | 402 | 
4 | OCC1OC(OCC2OC(SCC=Cc3ccccc3)C(O)C(O)C2O)C(O)C(O)C1O (stereo not given) | 86.9 Δcpm x10e-3 | 13.04 µM | 3.85 Δcpm x10e-3 | 28.9 Δcpm x10e-3 | 54.9 Δcpm x10e-3 | 34.1 Δcpm x10e-3 | 64.2 Δcpm x10e-3 |  | 340
5 | NCC1OC(SC/C=C/c2ccccc2)C(O)C(O)C1O (stereo not given) | 81 Δcpm x10e-3 | 0.02 Δcpm x 10^-3 | 0.01 Δcpm x10e-3 | 1.23 Δcpm x10e-3 | 101 Δcpm x10e-3 | 71.1 Δcpm x10e-3 | 120 Δcpm x10e-3 |  | 
6 | O=C(CCCCC1CCSS1)NCC1OC(SC/C=C/c2ccccc2)C(O)C(O)C1O (stereo not given) | 93.2 Δcpm x10e-3 | 0 Δcpm x 10^-3 | 0.08 Δcpm x10e-3 | 0 Δcpm x10e-3 | 2.97 Δcpm x10e-3 | 0 Δcpm x10e-3 | 75.2 Δcpm x10e-3 |  | 
